We go through 17 compounds from article PMC4018401 (Journal of Medicinal Chemistry, 2014).

One data set can be described thus: HepG2 cytotoxicity assay. The format is cell-based. Conditions: human, HepG2 cells.
The nature of data set [1]: Microsomal stability, rat and human liver microsomes. Conditions: rat and human hepatic microsomes. The format is in vitro ADME. Background: Microsomes from liver hold many membrane-bound enzymes, among them those of drug oxidation.
Data set [2] deals with P. falciparum Tm93-C1088 (atovaquone resistant clinical isolate). Kind of data set: SYBR Green I parasite growth inhibition, P. falciparum Tm93-C1088. The format is cell-based. Conditions: Plasmodium falciparum, 72 h, read-out: EC50 TM93-C1088 (WRAIR). The method in brief: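 Atovaquone-resistant Thai isolate with cytochrome b Y268S, grown asynchronously in human erythrocytes (RPMI-1640/HEPES/hypoxanthine/Albumax II; 5% O2, 5% CO2, 90% N2). Triplicate 2-fold dilutions, 2% hematocrit, 0.2% starting parasitemia, 72 h at 37 °C. SYBR Green I dye–detergent added for 1 h in the dark at room temperature, fluorescence read at ex 497/em 520 nm. EC50 by nonlinear regression against drug-free wells; at least three determinations.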

Data set [3] concerns the target T1, P. falciparum cytochrome bc1 complex (Plasmodium falciparum, UniProt Q02768).
T1 sequence (Q02768 1-376): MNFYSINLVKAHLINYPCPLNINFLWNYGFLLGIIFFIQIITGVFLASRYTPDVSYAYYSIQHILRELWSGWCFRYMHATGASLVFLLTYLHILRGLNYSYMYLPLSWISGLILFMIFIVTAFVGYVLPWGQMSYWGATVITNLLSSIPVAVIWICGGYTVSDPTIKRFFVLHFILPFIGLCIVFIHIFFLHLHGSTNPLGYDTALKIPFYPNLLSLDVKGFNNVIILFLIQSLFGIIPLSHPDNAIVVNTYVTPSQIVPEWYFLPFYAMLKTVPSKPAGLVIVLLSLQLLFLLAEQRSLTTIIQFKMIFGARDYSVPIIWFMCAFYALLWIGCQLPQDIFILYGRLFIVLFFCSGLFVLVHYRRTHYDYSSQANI
Kind of data set: Inhibition of P. falciparum cytochrome bc1. The format is biochemical. The method in brief: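 Cytochrome c reductase assays. P. falciparum mitochondria: stirred cuvette at 35 °C with 100 μM decylubiquinol, 100 μM horse heart cytochrome c, 0.1 mg/mL dodecyl maltoside, 60 mM HEPES pH 7.4, 10 mM malonate, 1.0 mM EDTA, 2.0 mM KCN. Human HEK-293 mitochondria: detergent-solubilised; 50 mM Tricine pH 8.0, 100 mM KCl, 4 mM KCN, 50 μM each substrate. Baseline-subtracted initial rates expressed as fraction of uninhibited control.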

Data set [4] deals with P. yoelii (Kenya strain) infected mice. As to conditions: side-by-side tests; cited from earlier work.
Data set [5] shares this test system. The data set is described as follows: In vivo efficacy against murine malaria. Also noted: species or system Plasmodium yoelii. As to conditions: for in vivo antimalarial activity: P. yoelii in mice, oral; for times less effective than 7 against murine malaria: relative to compound 7. The method in brief: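 Female CF1 mice infected intravenously with 2.5–5.0 × 105 P. yoelii (Kenya strain) parasitized erythrocytes from a donor; groups of four. Test compound in PEG-400 given by oral gavage once daily for 4 days, starting the day after inoculation; initial doses 0.1–10 mg/kg/day, adjusted if needed. Chloroquine phosphate as positive control. Day-5 parasitemia read from Giemsa smears. Cure means parasite-free 30 days after the last dose; NRD is the dose needed for cure.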

The IC50 is the concentration that gives 50% inhibition. The low end stands for greater potency, the high end for weaker potency. As a reminder, the EC50 is the concentration needed to bring the measured effect to its halfway point.

Turning to `Cc1[nH]c2ccccc2c(=O)c1-c1ccc(Oc2ccccc2)cc1` [Compound 3, 2-Methyl-3-(4-phenoxyphenyl)quinolin-4(1H)-one], the half-maximal inhibitory concentration (IC50) in “HepG2 cytotoxicity assay” is more than 10 µM. Take `Cc1[nH]c2ccccc2c(=O)c1-c1ccc(Oc2ccc(OC(F)(F)F)cc2)cc1` [Compound 4, 2-Methyl-3-(4-(4-(trifluoromethoxy)phenoxy)phenyl)quinolin-4(1H)-one]: the “metabolic stability in microsomes” value in data set [1] is on record as “no detectable degradation”. This compound displayed an IC50 in the data set “HepG2 cytotoxicity assay” of more than 10 µM. Take `Cc1[nH]c2ccc(Cl)cc2c(=O)c1-c1ccc(Oc2ccc(OC(F)(F)F)cc2)cc1` [Compound 5, 6-Chloro-2-methyl-3-(4-(4-(trifluoromethoxy)phenoxy)phenyl)quinolin-4(1H)-one]: in the data set “HepG2 cytotoxicity assay”, the IC50 is more than 10 µM. For the compound `COc1ccc2c(=O)c(-c3ccc(Oc4ccc(OC(F)(F)F)cc4)cc3)c(C)[nH]c2c1` [Compound 6, 7-Methoxy-2-methyl-3-(4-(4-(trifluoromethoxy)phenoxy)phenyl)quinolin-4(1H)-one], the “metabolic stability in microsomes” value in data set [1] was “metabolized at a moderate to intermediate rate”. In addition, the IC50 in the data set “HepG2 cytotoxicity assay” was more than 10 µM. Turning to `COc1cc2[nH]c(C)c(-c3ccc(Oc4ccc(OC(F)(F)F)cc4)cc3)c(=O)c2cc1Cl` [Compound 7, 6-Chloro-7-methoxy-2-methyl-3-(4-(4-(trifluoromethoxy)phenoxy)phenyl) quinolin-4(1H)-one], in data set [2], the 50% effective concentration (EC50) was found to be 0.001 µM. Moreover, the “parasite selectivity (P. falciparum vs human cytochrome bc1)” value in data set [3] is reported as not below 20000 fold. For the same compound, the IC50 in the data set “HepG2 cytotoxicity assay” was more than 10 µM. Moreover, the “fold more effective than atovaquone against murine malaria” value in data set [4] is given as 30 fold.

Turning to `COc1cc2[nH]c(C)c(-c3ccc(Oc4ccccc4)cc3)c(=O)c2cc1F` [Compound 13, 6-Fluoro-7-methoxy-2-methyl-3-(4-phenoxyphenyl)quinolin-4(1H)-one], the IC50 in “HepG2 cytotoxicity assay” is more than 10 µM. Still for that read-out and setting: the value for `Cc1[nH]c2ccc(F)cc2c(=O)c1-c1ccc(Oc2ccc(OC(F)(F)F)cc2)cc1` [Compound 18a, 6-Fluoro-2-methyl-3-(4-(4-(trifluoromethoxy)phenoxy)phenyl)quinolin-4(1H)-one] was more than 10 µM; that for `COc1cc2[nH]c(C)c(-c3ccc(Oc4ccc(OC(F)(F)F)cc4)cc3)c(=O)c2cc1F` [Compound 18b, 6-Fluoro-7-methoxy-2-methyl-3-(4-(4-(trifluoromethoxy)phenoxy)phenyl)quinolin-4(1H)-one] was more than 10 µM. As for `COc1cc2[nH]c(C)c(-c3ccc(Oc4cccc(OC(F)(F)F)c4)cc3)c(=O)c2cc1Cl` [Compound 20a, 6-Chloro-7-methoxy-2-methyl-3-(4-(3-(trifluoromethoxy)phenoxy)phenyl)quinolin-4(1H)-one], the “metabolic stability in microsomes” value in data set [1] was “metabolically unstable”. The “in vivo antimalarial activity” value in data set [5] is listed as “ineffective in vivo”. In the case of `COc1cc2[nH]c(C)c(-c3ccc(Oc4ccc(C(F)(F)F)cc4)cc3)c(=O)c2cc1Cl` [Compound 20b, 6-Chloro-7-methoxy-2-methyl-3-(4-(4-(trifluoromethyl)phenoxy)phenyl)quinolin-4(1H)-one], in data set [1], the “metabolic stability in microsomes” value was “metabolically stable”. Take `COc1cc2[nH]c(C)c(-c3ccc(Oc4ccc(Cl)cc4)cc3)c(=O)c2cc1Cl` [Compound 20c, 6-Chloro-3-(4-(4-chlorophenoxy)phenyl)-7-methoxy-2-methylquinolin-4(1H)-one]: the “metabolic stability in microsomes” value in data set [1] was “metabolically stable”. Moreover, in the data set “HepG2 cytotoxicity assay”, the IC50 is more than 10 µM. The “times less effective than 7 against murine malaria” value in data set [5] is recorded as 3–10 times. Take `COc1cc2[nH]c(C)c(-c3ccc(Oc4ccc(F)cc4)cc3)c(=O)c2cc1Cl` [Compound 20d, 6-Chloro-3-(4-(4-fluorophenoxy)phenyl)-7-methoxy-2-methylquinolin-4(1H)-one]: the “metabolic stability in microsomes” value in data set [1] is reported as “metabolically stable”. For the compound `COc1cc2[nH]c(C)c(-c3ccc(Oc4ccc(OC(F)(F)F)cc4)nc3)c(=O)c2cc1Cl` [Compound 25a, 6-Chloro-7-methoxy-2-methyl-3-(6-(4-(trifluoromethoxy)phenoxy)pyridin-3-yl)quinolin-4(1H)-one], the IC50 in “HepG2 cytotoxicity assay” was more than 10 µM. In addition, the “times less effective than 7 against murine malaria” value in data set [5] is 3–10 times. As for `COc1cc2[nH]c(C)c(-c3ccc(Oc4ccc(OC(F)(F)F)cc4)cn3)c(=O)c2cc1Cl` [Compound 25b, 6-Chloro-7-methoxy-2-methyl-3-(5-(4-(trifluoromethoxy)phenoxy)pyridin-2-yl)quinolin-4(1H)-one], the IC50 in the data set “HepG2 cytotoxicity assay” was more than 10 µM. On the same count and under the same terms, the figure for `COc1cc2[nH]c(C)c(-c3cnc(Oc4ccc(OC(F)(F)F)cc4)nc3)c(=O)c2cc1Cl` [Compound 25c, 6-Chloro-7-methoxy-2-methyl-3-(2-(4-(trifluoromethoxy)phenoxy)pyrimidin-5-yl)quinolin-4(1H)-one] is more than 10 µM; for `O=C1C(O)=C([C@H]2CC[C@H](c3ccc(Cl)cc3)CC2)C(=O)c2ccccc21` [atovaquone, reference compound] it is more than 10 µM. As to `CCCCCCCc1c(C)nc2cc(OC)ccc2c1O` [endochin, reference compound], in “HepG2 cytotoxicity assay”, the IC50 is more than 10 µM. Also, the “in vivo antimalarial activity” value in data set [5] was “inactive in vivo”.
